Experimental data from ChEMBL document CHEMBL2177030.
Active and inactive are the calls of the source. No cut-off for these calls is given here.

Assays:
[1] = molecular target: T1, Gastric triacylglycerol lipase (Canis lupus familiaris) (UniProt P80035); assay: Inhibition of dog recombinant gastric lipase expressed in transgenic maize at 200 molar excess compound concentration pre-incubated for 2 hrs with enzyme before substrate addition by pH-stat technique; type: single protein; conditions: Stomach
T1 sequence (whole entry): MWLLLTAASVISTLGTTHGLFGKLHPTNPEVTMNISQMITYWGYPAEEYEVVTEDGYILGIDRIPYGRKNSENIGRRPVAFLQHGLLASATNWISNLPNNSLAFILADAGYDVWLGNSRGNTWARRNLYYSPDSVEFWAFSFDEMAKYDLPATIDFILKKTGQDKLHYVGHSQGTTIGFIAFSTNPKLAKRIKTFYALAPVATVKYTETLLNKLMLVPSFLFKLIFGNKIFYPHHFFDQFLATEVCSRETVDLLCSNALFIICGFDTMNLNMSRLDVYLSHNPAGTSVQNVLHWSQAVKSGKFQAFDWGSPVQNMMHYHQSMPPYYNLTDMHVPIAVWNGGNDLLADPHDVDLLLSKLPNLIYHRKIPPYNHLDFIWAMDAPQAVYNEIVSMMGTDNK

[2] = molecular target: T2, Pancreatic lipase-related protein 2 (Cavia porcellus) (UniProt P81139); assay: Inhibition of guinea pig recombinant PLRP2 expressed in Aspergillus oryzae at 200 molar excess compound concentration pre-incubated for 2 hrs with enzyme before substrate addition by pH-stat technique
T2 sequence (whole entry): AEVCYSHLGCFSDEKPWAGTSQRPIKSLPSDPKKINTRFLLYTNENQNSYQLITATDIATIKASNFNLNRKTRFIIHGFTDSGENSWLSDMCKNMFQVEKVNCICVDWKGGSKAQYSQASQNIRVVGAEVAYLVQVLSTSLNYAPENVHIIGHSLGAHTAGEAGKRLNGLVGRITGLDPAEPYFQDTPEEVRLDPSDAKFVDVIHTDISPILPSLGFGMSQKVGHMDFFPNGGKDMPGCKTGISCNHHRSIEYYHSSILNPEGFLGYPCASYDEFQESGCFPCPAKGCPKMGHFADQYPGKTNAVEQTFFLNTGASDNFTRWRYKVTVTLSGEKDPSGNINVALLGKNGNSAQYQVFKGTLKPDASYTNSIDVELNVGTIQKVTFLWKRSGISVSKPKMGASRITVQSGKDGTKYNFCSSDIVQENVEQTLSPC

[3] = molecular target: T3, Pancreatic triacylglycerol lipase (Homo sapiens) (UniProt P16233); assay: Inhibition of human recombinant pancreatic lipase expressed in Pichia pastoris at 200 molar excess compound concentration pre-incubated for 2 hrs with enzyme before substrate addition by pH-stat technique
T3 sequence (whole entry): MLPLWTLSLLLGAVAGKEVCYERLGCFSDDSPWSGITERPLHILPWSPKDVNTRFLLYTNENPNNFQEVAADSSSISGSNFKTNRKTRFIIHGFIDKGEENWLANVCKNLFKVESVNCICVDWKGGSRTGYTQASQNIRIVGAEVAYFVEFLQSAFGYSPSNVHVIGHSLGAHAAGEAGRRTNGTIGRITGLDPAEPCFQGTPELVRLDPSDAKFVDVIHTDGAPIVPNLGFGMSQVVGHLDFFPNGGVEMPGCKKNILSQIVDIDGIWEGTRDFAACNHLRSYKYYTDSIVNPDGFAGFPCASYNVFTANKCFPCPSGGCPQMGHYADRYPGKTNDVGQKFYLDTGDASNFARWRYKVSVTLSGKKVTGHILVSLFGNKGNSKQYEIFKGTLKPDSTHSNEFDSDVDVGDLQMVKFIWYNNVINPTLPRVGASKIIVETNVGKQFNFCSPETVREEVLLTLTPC

[4] = test system: Mycobacterium tuberculosis; assay: Inhibition of Mycobacterium tuberculosis LipY pre-incubated for 30 mins with enzyme before substrate addition by pH-stat technique
Procedure, shortened: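 Without NaTDC, LipY was incubated 30 min at 25 °C with inhibitor at xI 2–100. Residual activity was determined by pH-stat at 37 °C on TC4 in 2.5 mM Tris-HCl pH 7.5, 300 mM NaCl, 3 mM NaTDC. xI50 was taken from activity versus molar excess. Isopropanol-only controls were run. At least duplicate.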

[5] = molecular target: Monoacylglycerol lipase (Mycobacterium tuberculosis H37Rv) (UniProt O07427); assay: Inhibition of Mycobacterium tuberculosis Rv0183 pre-incubated for 30 mins with enzyme before substrate addition by pH-stat technique
Procedure, shortened: (§1)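 Rv0183 was preincubated 30 min at 25 °C without NaTDC at inhibitor molar excess 2, 4, 20, 40 or 100. Residual monoglyceride lipase activity was measured by pH-stat at 37 °C with MC18 emulsion, pH 8.0, 3 mM NaTDC. xI50 was read from the residual-activity curve. Solvent controls were run. At least duplicate.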

[6] = molecular target: T4, Cutinase 1 (Fusarium vanettenii) (UniProt P00590); assay: Inhibition of Fusarium solani pisi cutinase pre-incubated for 30 mins with enzyme before substrate addition by pH-stat technique
T4 sequence (whole entry): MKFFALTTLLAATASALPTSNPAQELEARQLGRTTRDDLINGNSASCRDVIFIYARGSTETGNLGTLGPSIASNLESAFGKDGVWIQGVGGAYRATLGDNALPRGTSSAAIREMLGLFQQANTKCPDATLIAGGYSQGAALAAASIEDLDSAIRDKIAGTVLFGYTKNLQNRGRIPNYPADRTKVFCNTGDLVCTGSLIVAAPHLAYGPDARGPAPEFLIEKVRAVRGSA
Procedure, shortened: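 Cutinase was preincubated for 30 min at 25 °C in 2 mM NaTDC, substrate absent, at inhibitor molar excess xI 2, 4, 20, 40 or 100. Residual activity was measured by pH-stat at 37 °C on TC4 emulsion at pH 8.0 with 0.25 mM NaTDC. xI50 is the molar excess giving 50% activity. Isopropanol controls were run. At least duplicate.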

[7] = molecular target: T1, Gastric triacylglycerol lipase (Canis lupus familiaris); assay: Inhibition of dog recombinant gastric lipase expressed in transgenic maize pre-incubated for 30 mins with enzyme before substrate addition by pH-stat technique; type: tissue-based; conditions: Stomach
Procedure, shortened: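 Gastric lipase was incubated 30 min at 25 °C with 4 mM NaTDC at inhibitor xI 2–100. Residual activity was measured by pH-stat at 37 °C on TC4 emulsion in 150 mM NaCl, 2 mM NaTDC, 2 µM BSA, pH 5.5. xI50 is the molar excess halving activity. At least duplicate.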

[8] = molecular target: T2, Pancreatic lipase-related protein 2 (Cavia porcellus); assay: Inhibition of guinea pig recombinant PLRP2 expressed in Aspergillus oryzae pre-incubated for 30 mins with enzyme before substrate addition by pH-stat technique
[9] = molecular target: T3, Pancreatic triacylglycerol lipase (Homo sapiens)
[10] = molecular target: T4, Cutinase 1 (Fusarium vanettenii); assay: (§2) Inhibition of Fusarium solani pisi cutinase assessed as covalent bond formation with enzyme serine residue by measuring change in molecular weight of enzyme-compound complexes at 40 molar excess compound concentration pre-incubated for 30 mins with enzyme before substrate addition by MALDI-TOF mass spectrometry method
Procedure, shortened: (§3)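 Each enzyme was preincubated with the inhibitor for 30 min at 25 °C at xI 40, with the inhibitor taken from a 5 mg/mL isopropanol stock. Intact masses of native and inhibited protein were measured by MALDI-TOF. For tryptic mapping, 5–50 pmol protein was reduced with DTT, alkylated with iodoacetamide and digested overnight at 37 °C.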

[11] = test system: Mycobacterium tuberculosis; assay: Inhibition of Mycobacterium tuberculosis LipY at 40 molar excess compound concentration pre-incubated for 30 mins with enzyme before substrate addition by pH-stat technique
[12] = test system: Mycobacterium tuberculosis; assay: as §2, with “Mycobacterium tuberculosis LipY” for “Fusarium solani pisi cutinase”; procedure, shortened: as §3
[13] = test system: Mycobacterium tuberculosis; assay: Inhibition of Mycobacterium tuberculosis LipY assessed as half inactivation time pre-incubated with enzyme before substrate addition by pH-stat technique
Procedure, shortened: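 LipY was incubated with inhibitor at xI 4 at 25 °C without NaTDC for up to 1 h. At time points, residual activity was titrated by pH-stat at 37 °C on TC4 emulsion in 2.5 mM Tris-HCl pH 7.5, 300 mM NaCl, 3 mM NaTDC. Half-inactivation time came from the curve. Runs were done at least in duplicate.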

[14] = molecular target: Monoacylglycerol lipase (Mycobacterium tuberculosis H37Rv) (UniProt O07427); assay: as §2, with “Mycobacterium tuberculosis Rv0183” for “Fusarium solani pisi cutinase”; procedure, shortened: as §3
[15] = molecular target: Monoacylglycerol lipase (Mycobacterium tuberculosis H37Rv) (UniProt O07427); assay: Inhibition of Mycobacterium tuberculosis Rv0183 assessed as half inactivation time pre-incubated with enzyme before substrate addition by pH-stat technique
Procedure, shortened: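 For the time course, Rv0183 was exposed to inhibitor at xI 4 at 25 °C without bile salt for 1 h. Residual activity was read at intervals by pH-stat at 37 °C using 100 µL MC18 in 15 mL 2.5 mM Tris-HCl pH 8.0, 150 mM NaCl, 3 mM NaTDC. t1/2 was derived from the curve. Runs were done at least in duplicate.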

[16] = molecular target: Monoacylglycerol lipase (Mycobacterium tuberculosis H37Rv) (UniProt O07427); assay: Inhibition of Mycobacterium tuberculosis Rv0183 assessed as residual enzyme activity pre-incubated for 30 mins with enzyme before substrate addition by pH-stat technique; procedure, shortened: as §1

Sequence of Monoacylglycerol lipase (Mycobacterium tuberculosis H37Rv) (O07427 whole entry): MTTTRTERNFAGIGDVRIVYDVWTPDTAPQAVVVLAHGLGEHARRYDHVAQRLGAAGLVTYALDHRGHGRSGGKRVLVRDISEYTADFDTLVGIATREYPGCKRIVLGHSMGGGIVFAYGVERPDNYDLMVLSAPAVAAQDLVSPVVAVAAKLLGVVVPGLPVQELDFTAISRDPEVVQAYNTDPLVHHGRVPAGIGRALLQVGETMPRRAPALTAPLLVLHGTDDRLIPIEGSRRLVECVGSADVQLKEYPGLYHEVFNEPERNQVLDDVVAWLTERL

CCCCCCCCCC[C@@H]1CC[P@](=O)(OC)OC(C)=C1C(=O)OC (racemic)
inhibition [1]: inactive | inhibition [2]: inactive | inhibition [3]: inactive | XI50 [4]: 25.8 molar excess | XI50 [5]: 3.57 molar excess | XI50 [6]: 14.6 molar excess

CCCCCCCCCCCCCCCCCC[C@@H]1CC[P@@](=O)(OC)OC(C)=C1C(=O)OC (racemic)
inhibition [1]: inactive | inhibition [2]: inactive | inhibition [3]: inactive | XI50 [4]: 0.77 molar excess | XI50 [5]: 3.15 molar excess | XI50 [6]: 1.18 molar excess

CCCCCCCCCCC[C@@H](C[C@@H]1OC(=O)[C@H]1CCCCCC)OC(=O)[C@H](CC(C)C)NC=O
XI50 [4]: 7.07 molar excess | XI50 [5]: > 200 molar excess | XI50 [6]: 2.52 molar excess | XI50 [7]: 5.6 molar excess | XI50 [8]: 0.53 molar excess | XI50 [9]: 18.4 molar excess

COC(=O)C1=C(C)OP(=O)(OC)CCC1 (racemic)
Activity [10]: 233 Da | inhibition [1]: inactive | inhibition [2]: inactive | inhibition [3]: inactive | inhibition [11]: 14% | XI50 [4]: > 100 molar excess | XI50 [5]: 30.5 molar excess | XI50 [6]: 1.39 molar excess

CCCCCCCCCCCCCCCCCCOP1(=O)CCCC(C(=O)OC)=C(C)O1 (configuration not stated)
inhibition [1]: inactive | inhibition [2]: inactive | inhibition [3]: inactive | XI50 [4]: 0.59 molar excess | XI50 [5]: inactive | XI50 [6]: 0.95 molar excess

CO[P@@]1(=O)CC[C@@H]2COC(=O)C2=C(C)O1 (racemic)
inhibition [1]: inactive | inhibition [2]: inactive | inhibition [3]: inactive | inhibition [11]: 14% | XI50 [4]: > 100 molar excess | XI50 [5]: 41.6 molar excess | XI50 [6]: 4.49 molar excess

CCCCCCCCCCCC[C@@H]1CC[P@@](=O)(OC)OC(C)=C1C(=O)OC (racemic)
inhibition [1]: inactive | inhibition [2]: inactive | inhibition [3]: inactive | XI50 [4]: 3.46 molar excess | XI50 [5]: 5.23 molar excess | XI50 [6]: 2 molar excess

CO[P@]1(=O)CC[C@@H]2COC(=O)C2=C(C)O1 (racemic)
inhibition [1]: inactive | inhibition [2]: inactive | inhibition [3]: inactive | inhibition [11]: 14% | XI50 [4]: > 100 molar excess | XI50 [5]: 43.2 molar excess | XI50 [6]: 8.77 molar excess

CCCCCCCCCCCCCCCC[C@@H]1CC[P@](=O)(OC)OC(C)=C1C(=O)OC (racemic)
inhibition [1]: inactive | inhibition [2]: inactive | inhibition [3]: inactive | XI50 [4]: 3.47 molar excess | XI50 [5]: > 100 molar excess | XI50 [6]: 4.43 molar excess

COP1(=O)CCCC(CO)=C(C)O1 (racemic)
inhibition [1]: inactive | inhibition [2]: inactive | inhibition [3]: inactive | XI50 [4]: inactive | XI50 [5]: inactive | XI50 [6]: > 100 molar excess

CCCCCCCCCCCCCCCCOP1(=O)CCCC(C(=O)OC)=C(C)O1 (configuration not stated)
Activity [12]: 444 Da | inhibition [1]: inactive | inhibition [2]: inactive | inhibition [3]: inactive | T1/2 [13]: 9.6 s | XI50 [4]: 0.83 molar excess | XI50 [5]: inactive | XI50 [6]: 0.56 molar excess

CCCCCCCCCCCC[C@@H]1CC[P@](=O)(OC)OC(C)=C1C(=O)OC (racemic)
inhibition [1]: inactive | inhibition [2]: inactive | inhibition [3]: inactive | XI50 [4]: 6.14 molar excess | XI50 [5]: 2.44 molar excess | XI50 [6]: 3.63 molar excess

CCCCCCCCCC[C@@H]1CC[P@@](=O)(OC)OC(C)=C1C(=O)OC (racemic)
Activity [14]: 377 Da | inhibition [1]: inactive | inhibition [2]: inactive | inhibition [3]: inactive | T1/2 [15]: 86.4 s | Activity [16]: 6% | XI50 [4]: 2.81 molar excess | XI50 [5]: 1.13 molar excess | XI50 [6]: 1.98 molar excess

CCCCC[C@@H]1CC[P@@](=O)(OC)OC(C)=C1C(=O)OC (racemic)
inhibition [1]: inactive | inhibition [2]: inactive | inhibition [3]: inactive | XI50 [4]: > 100 molar excess | XI50 [5]: 2.7 molar excess | XI50 [6]: 1.42 molar excess

CCCCC[C@@H]1CC[P@](=O)(OC)OC(C)=C1C(=O)OC (racemic)
inhibition [1]: inactive | inhibition [2]: inactive | inhibition [3]: inactive | XI50 [4]: > 100 molar excess | XI50 [5]: 3.79 molar excess | XI50 [6]: 26.2 molar excess

CCCCCCCCCCCCCCCCCC[C@@H]1CC[P@](=O)(OC)OC(C)=C1C(=O)OC (racemic)
inhibition [1]: inactive | inhibition [2]: inactive | inhibition [3]: inactive | XI50 [4]: 7.47 molar excess | XI50 [5]: > 100 molar excess | XI50 [6]: 7.26 molar excess

CCCCCCCCCCCCCCCC[C@@H]1CC[P@@](=O)(OC)OC(C)=C1C(=O)OC (racemic)
inhibition [1]: inactive | inhibition [2]: inactive | inhibition [3]: inactive | XI50 [4]: 0.6 molar excess | XI50 [5]: 1.32 molar excess | XI50 [6]: 2.54 molar excess

CCCCCC1CCP(=O)(OC)OC(C)=C1C(=O)OC (racemic)
inhibition [11]: 14%
